Test results as given in the EternaBench riboswitch data.

Tested on: MS2 coat protein
Assay: apparent Kd, MS2 coat protein; higher = weaker binding; RNA-MaP array; FMN 200 µM where present
Method in brief: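 In 100 mM Tris-HCl pH 7.5, 80 mM KCl, 4 mM MgCl2, BSA, DTT, yeast tRNA and Tween-20, SNAP-549-labelled MS2 coat protein was titrated from 0.7 or 1.5 nM, doubling to 3 µM, over designs transcribed by stalled E. coli RNA polymerase on Illumina sequencing-chip clusters. This was done first without ligand, then with ligand held constant. After green signal was normalised to red-channel RNA signal and control-cluster median Fmax, the apparent Kd was taken as the median of filtered per-cluster binding-curve fits.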

[1] = designed as: OFF switch for flavin mononucleotide, no ligand
[2] = ligand present: flavin mononucleotide, designed as: OFF switch for flavin mononucleotide
[3] = designed as: ON switch for flavin mononucleotide, no ligand
[4] = ligand present: flavin mononucleotide, designed as: ON switch for flavin mononucleotide

Sequence	apparent Kd [1]	apparent Kd [2]	apparent Kd [3]	apparent Kd [4]
GGAGAGGAAACAUGAGGAUCACCCAUGUGAGUGGUCCGAAGAUAGGAUAUCCACACGAGAAGUGUGGAGAAGGAUCACCUCUCC	746 nM	571 nM		
AUGAGUGUAAUGAUAGAGCCACUGCAGGAUAUCACAUGAGGAUCACCCAUGUGUCAGCCUCGGAGUGAGAAGGGCGGUUUCUUA	5.65 nM	9.7 nM		
ACAGUAUAUGUAGGAUAUCAUUGGCUAGGUAGGUGAGAAGGGCAUAGUACAUGAGGAUCACCCAUGUGUUGGUCCUCGCAGAAA	634 nM	380 nM		
GUGGUCAGACAUGAGGAUCACCCAUGUGGAAUAAAUAAGGAAAAGGAUAUGGAAUAUAGGAUAUACCAGAAGGUUUGGUUGGUG			105 nM	127 nM
GGUGCCAUGUAGAAGGCAGAUCUGAUUCAGAUCUGAGGAUAUACAUGAGGAUCACCCAUGUAAAGCCACCGCACGAGAGUGCAA	70.2 nM	190 nM		
GGGCCCGGAGGAUAUACAAUUGUGUGUGGAAACGCGCGCGUACAUGAGGAUCACCCAUGUAGAAGGCCGGGCCC	15.9 nM	54.6 nM		
GUCUCGAUGUAAGGAUAUGCAGUGGAAUACACUGCAGAAGGUACAUGAGGAUCACCCAUGUAACUCUAAUAAUAAUAACGAGAC	12 nM	19.2 nM		
UUCGGCGCAGGAUAUACAGUUCUGUGUUGAAUCGGCGCGGGACAUGAGGAUCACCCAUGUAGAAGGGUGUUGAA	1160 nM	578 nM		
AAUAACAAGCAGAAGGGUGAAACGAUAUAGUGCACAGGAUAUGCAAUAAUUCUAAACAUGAGGAUCACCCAUGUCUAGCAUAAA			28.2 nM	9.84 nM
CUAGUACAUGAGGAUCACCCAUGUCAGGAUAUUGGAUAUGCCUUGGAAUACGUGUUUACAAGAAGGGACUAUAG	18.7 nM	19.2 nM		
AAAACGUCAGGAUAUCCAAUAUAUGACAUGAGGAUCACCCAUGUUUCCACUCGUACCUCCGGAGAAGGGACUUUUU	42.6 nM	39.4 nM		
AGCUAGUCAGGAUAUACGAACAUGUCAAAAGACGUGAACCCACAUGAGGAUCACCCAUGUAGAAGGGACUAGCA	26 nM	65.7 nM		
AGUAACAGAGGAUAUACUAUUUUAUGUGUUUAUUAUUUUGAACAUGAGGAUCACCCAUGUAGAAGGCUGAAUAA	27 nM	30.1 nM		
CUGGUGUGAGGAUAUCAGGACACGCCCGAGGGCGUGUCAAAUGAGAAGGCACAUGAGGAUCACCCAUGUGGGAC	42.3 nM	99.6 nM		
AGAAAACAUGAGGAUCACCCAUGUCAGGAUAUCUCCAAGGCUUAACAUCCAGCCCUGCAGAGAAGGGACGGGUG	87.9 nM	225 nM		
UUAAUUUAAUGAUAUUAUGACAUUAGAAGGCUGUACAUGUUGAUACAUGAGGAUCACCCAUGUAUAGAGGAUAUAGACAAUUUU	33.2 nM	89 nM		
AACAUGAGGAUCACCCAUGUCCCACCAGAAGGCUGGCGGCCACAGGAACGGCUGUGGCAAAUAACAGAGGAUAUGGUGAAUGCA			80.8 nM	16.1 nM
UUACAGCACGGGUAGGAUAUGUAGGGUGGUACAUGAGGAUCACCCAUGUAUCCACCCUUCUAACGGCAGAAGGGCCUGUCGCUGC			31.8 nM	20.9 nM
ACGACGAAAGUCGAACGAUGUAGCAGAAGGACAUGAGGAUCACCCAUGUCAGCUGUGACCAAAAUGUAGGAUAUGCUACAUCGA	71.1 nM	90.8 nM		
UCAUUUCUGUAAGGAUAUUAAUUCAUGACGAUACAUGAGGAUCACCCAUGUUAAGAAGGUACAAAUACAAAUAAUGCAUUGUUC	11.8 nM	10.6 nM		
GGAGCCGGCACCGAGGAUAUUCAUAUUAAAACAUGAGGAUCACCCAUGUAGGCCAGAAGGCCUUGGGAGAAGGCGGACCGGCUCG			654 nM	31.1 nM
GGAGCUCACAUCUACAUGAGGAUCACCCAUGUCAAAAGACAUGAGGAUAUGCAUCCUAAUUGGAUGCAGAAGGCAUGGAGCUCC			946 nM	57.4 nM
UCCUGACCGAGAGAUAGGAGUAGUAGAAGGCGACCGGUGCCAGAUGACAUGAGGAUCACCCAUGUCGAGGAUAUACUACAGAAU	6.99 nM	9.63 nM		
GGAUGACAAAGUCAUCCUAUUCGAACAUGAGGAUCACCCAUGUAGGAUAUGCUUCUCAAAGAGAAGCAGAAGGACAUGUGCCUU	32 nM	182 nM		

Sequence	apparent Kd [1]	apparent Kd [2]	apparent Kd [3]	apparent Kd [4]
AGACGGAGCUGAGGAUAUAACAUGAGGAUCACCCAUGUAAGUCUCCAGGAAACUGGAGACAAAUGUUAGAAGGCAGCUCCGUCA	39.8 nM	51.2 nM		
UUAAUGUGAGGAUAUCAGGUGUGCUAGCGUACUGGUACAUCUGAGAAGGCACAUGAGGAUCACCCAUGUUCCUG	22.1 nM	77.6 nM		
CUACAUGAGGAUCACCCAUGUGCGCACUGGAUCAGUGCGCGCAGAAGGGCCAUGGAGAAAGCCAGGCAGGAUAUGCAAAGGGCU			288 nM	226 nM
CGGCAAGUCACAGGAUAUGGUGAUGUACAUGAGGAUCACCCAUGUCCGUCUUCUCUCACAAGAUGCCAGAAGGGUGACCUCCGG			760 nM	131 nM
GGUGACCUUGUAAGGAUAUCGAAUUUAGAUGAGCACGAGAAGGUACAUGAGGAUCACCCAUGUCUGCGGUAACU	50.8 nM	102 nM		
AGCUGUGGCCGAGGAUAUGCUACUUCAAUAACCGAAAUAUAAUCGGACAUGAGGAUCACCCAUGUAGAGAAGGCGGUCUCAGCA	14 nM	11 nM		
AGAAUGGGCGAGAAGGGAGUACAUGAGGAUCACCCAUGUGGUUCAUGGUGCUCAGGAUAUCGAUAGACCAAGGAGCGUCUUUGG	20.1 nM	140 nM		
UCCCUAAGGCAGGCCGACCAUACAUGAGGAUCACCCAUGUCGAGAAGGUGCUCACGGGUGGGUGGCAAGGAUAUCGGGUCGGAU			92.9 nM	43.6 nM
UGUUGUAUUACAGGAUAUCUAUGAUUUAUAUUUAGAGAAGGGUAUUCACAUGAGGAUCACCCAUGUAUAUACGAGGAAGUUGUG			48.7 nM	55.9 nM
UGAGCCUCGUGAGGAUAUACAUGAGGAUCACCCAUGUAAAUGGAAGAACGGAGGAAACUCCGAAUGUAGAAGGCACGAGGCUCA	145 nM	773 nM		
UGAUAGGACAGAGGAUAUACGUGCUAGAGAUACUAGCAAAUAAUCCUUACAUGAGGAUCACCCAUGUAGAAGGCUGUCCUAUCU	19.3 nM	47.4 nM		
GCUGGUCGAGGAUAUAUAUGACGUGCUUCGGCACGAAGAUCACAUGAGGAUCACCCAUGUAGAAGGUGACCAGC	53.8 nM	267 nM		
UGUCUAUUUGAAGGAUAUCUAAGCAUAAACCGGAGAGAAGGUCAAUUAUACAUGAGGAUCACCCAUGUUGAGAUUGAUGGGUUU	16.2 nM	18.4 nM		
UUAUGCUUUGAGAAGGUUCAAACUACAUAUUGCGCACAUGAGGAUCACCCAUGUUGGUGAAUAAGAAAGGAUAUUAGACUGUGC	267 nM	165 nM		
AAAUAGUUAGGAUAUACAUGAGGAUCACCCAUGUGGACUGAUGGCGAUUGAUUUAGUGGUAGAAGGGACUCAAA	40.3 nM	58.4 nM		
ACGACGAAAGUCGAACGAUGUAGCAGAAGGACAUGAGGAUCACCCAUGUUAUCUGUAAUAGACAUGUAGGAUAUGCUACAUCGA	7.89 nM	41.5 nM		
AGGUAAACCACAGGAUAUGGCUAGCAUAGCUAGCCAGAAGGGUGGUCGAAACCAUGUAAAUACAUGAGGAUCACCCAUGUAUCC			566 nM	75.3 nM
GGGAAGUGAGGAUAUAUGAGAGAGGCUGAACCGGACGAGAAGUAGAAGGCACAUGAGGAUCACCCAUGUAGGGA	118 nM	86 nM		
AGUCGGAGCAGAGGAUAUAUACAUGAGGAUCACCCAUGUAAAUGAAUAAGCUGGAAACAGCAUGUAUAGAAGGCUGCUCCGACA	45.6 nM	125 nM		
CAGCGCUGUCGAGAGGAUAUGCGGUGAUGGACAUGAGGAUCACCCAUGUUAGCGACAGCAUUACGGUAGAAGGCUUCACAGCUGC			51.5 nM	202 nM
GGUGAGCAAGGAUAUACAUGAGGAUCACCCAUGUGAGAUGCGCAGGGCCCGAUGAUAGGUAGAAGGUGCGUCAC	34.5 nM	72.8 nM		
GCCGGAUUUGUGAGGAUAUACCUAUGGAUACAUAGGUAGAAGGCACAUGAGGAUCACCCAUGUUCCUCUCCGGC	49 nM	582 nM		
UUAAAUCGAAACAUGAGGAUCACCCAUGUGUUGUAAUUAAUAUAGGAUAUGUGUAUACUUUUAUAAUAGAAGGAUGAUAAUACU			17.4 nM	12.1 nM
UAUUUAAUCUCAGGAUAUAACAUUACAUACAAAUUAGAAGGGAGAACAUGAGGAUCACCCAUGUACAUGAGGAUCACCCAUGUU			692 nM	576 nM
